Only some compounds are listed: those with a hit (about 4.6% of all), similar ones and a draw of the others.
NALP3 yeast inh: blocks the NALP3 inflammasome reconstituted in yeast; Yeast reconstituted NLRP3/ASC/caspase-1, beta-gal luminescence, 24 h; inhibition, % at 10 µM; hit rate 0.39% among 330,000; AID 2825;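 active = inhibition of 50% or more; inactive = inhibition below 50%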;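 note: plate controls were induced DMSO wells for no effect and uninduced yeast grown without galactose for full effect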
Arrestin-AP2 inh: human beta-arrestin and AP2 interaction inhibition; inhibition, % at 10 µM; FITC-arrestin peptide / GST-AP2 beads, flow cytometry; AP2 beta2 appendage carries R879A mutation; hit rate 0.31% among 340,000; AID 504490;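 active = inhibition above a set limit, near 3 SD of compounds lacking own fluorescence, cut at about 54% in these data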;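 note: plate controls were DMSO wells for no effect and 5 µM unlabelled arrestin peptide for full effect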
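System: GST-AP2 R879A glutathione beads | Also added: FITC-arrestin peptide, 50 nM | Times: 12 min plus 1 h, RT | Signal: Bead flow cytometry, FITC channel | Buffer or medium: PBS with 0.05% Tween 20 and 0.1% BSA | Read-out basis: Percent drop in bead-associated FITC signal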
Pemphigus Ab inh: blocks pemphigus antibody binding to human desmoglein-3. P32926. DSG3-coupled beads, scFv-anti-DSG3-GFP binding, flow cytometry; stronger effect = lower value. binding (percent of control), % at 10 µM. hit rate 0.48% among 310,000. AID 588358;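 active = binding more than 3 SD below its plate's average and above zero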
PolyA inh: inhibitors of polyadenylation in S. cerevisiae; S. cerevisiae SKY197-pL101 polyadenylation reporter, beta-gal luminescence; efflux-impaired pdr1/pdr3 knockout yeast; score 100 = 6 SD above DMSO; activity score, % at 12 µM; hit rate 0.02% among 300,000; AID 1875;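 active = lowest replicate activity score at least 50, where 100 means six control SD above control mean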;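 note: yeast exposed to compound for 9 h at 30 °C; higher score means more reporter readthrough which indicates perturbed polyadenylation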
ALR H2O2 inh: inhibitors of human sulfhydryl oxidase ALR; hit rate 3.8% among 290,000; inhibition, % (test concentration not listed); P55789; AID 485317; purified ALR, DTT oxidation, H2O2 HRP-luminol luminescence;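 active = mean replicate inhibition above about 79%, with every replicate also reaching it, limit read from the data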
Target sequence (P55789 whole entry, looked up): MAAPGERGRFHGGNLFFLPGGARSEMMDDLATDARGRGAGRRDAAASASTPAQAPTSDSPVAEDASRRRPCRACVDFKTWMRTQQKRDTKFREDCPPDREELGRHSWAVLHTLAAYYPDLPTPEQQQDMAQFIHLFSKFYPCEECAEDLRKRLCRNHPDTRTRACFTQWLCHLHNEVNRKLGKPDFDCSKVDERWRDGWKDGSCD
NALP1 inh: inhibitors of NALP1 inflammasome in yeast. S. cerevisiae NALP1/ASC/caspase-1 growth, X-gal OD620, 72 h. inhibition, % at 10 µM. hit rate 0.61% among 280,000. AID 2071; in the data active = inhibition mostly above about 24%, no sharp cut-off; inactive = mostly below about 32%
* hit, by the source's call; nt = not tested or not shown.

SMILES	NALP3 yeast inh	Arrestin-AP2 inh	Pemphigus Ab inh	PolyA inh	ALR H2O2 inh	NALP1 inh
CN1CCN(NC(=O)Nc2cccc(F)c2)CC1	9	38	nt	4	1	20
N=c1n(CC(=O)c2ccc([N+](=O)[O-])cc2)c2ccccc2n1Cc1ccc(Cl)cc1	10	6	111	-26	-1	64*
Oc1ccccc1-c1nnc(COc2ccc(Cl)cc2Cl)o1	0	-6	66*	0	-4	27
COc1ccccc1CNC(=O)C(=O)NCC1CCCN1S(=O)(=O)c1cccs1 (stereo not given)	13	-2	92	5	-15	nt
c1c2c(cc3sc(N4CCOCC4)nc13)OCO2	12	12	nt	-1	97*	17
C[C@@H]1CN(C(=O)c2ccc(OC3CCN(S(=O)(=O)N(C)C)CC3)cc2)C[C@H](C)O1	11	21	111	-17	2	10
CCOC(=O)/C=C/C(=O)Nc1nccs1	18	-1	118	-5	17	46*
COc1cccc(N2CCN(CC(=O)NCc3ccccc3)CC2)c1	12	-5	115	-18	98*	-7
COC(=O)[C@H]1C[C@H](OC(=O)NCc2ccco2)[C@@]2(O)CN(S(=O)(=O)c3ccc(C)cc3)CC2[C@H]1C(=O)OC (stereo not given in full)	nt	nt	101	nt	nt	nt
O=C1c2ccccc2C(=O)N1CCc1csc(NNc2nc(CCN3C(=O)c4ccccc4C3=O)cs2)n1	20	17	76*	-9	4	-3
COc1ccc(NC(=O)CN(C)C(=O)c2cc3c(s2)CCC3)cc1	18	4	93*	-16	-4	nt
COc1cc([C@H]2Oc3cc([C@H]4Oc5cc(O)cc(O)c5C(=O)[C@@H]4O)ccc3O[C@@H]2CO)ccc1O	33	0	102	0	99*	13
CCCCN(C)CCCNC(=O)Cn1c(=O)sc2ccccc21	20	-7	nt	-2	-7	8
CN1CC(=O)N(CC(=O)Nc2cccc3ccccc23)C1=O	4	4	nt	nt	-30	nt
CN(C)c1cccc(C(=O)Nc2ccc(N3CCOCC3)cc2)c1	15	16	100	16	91*	3
Cc1cc(N2CCN(C)CC2)nc2ccc(NC(=O)c3ccc(Br)o3)cc12	3	-9	nt	5	-19	38*
CCCN(CCC)C(=O)c1cc2c(=O)n3cccc(C)c3nc2s1	-68	16	108	-14	38	-1
NC(=O)c1cc2cc(Cc3ccccc3Cl)ccc2oc1=O	7	13	105	-8	-2	16
O=C(NCCCN1CCOCC1)c1cc2nc(-c3ccco3)cc(C(F)(F)F)n2n1	22	35	33*	-6	nt	9
O=C(CNC(=O)N1CC(=O)Nc2ccccc21)NCc1cccc(Cl)c1	9	-7	98	15	-1	4
O=C(CN1CCN(c2ccccc2O)CC1)Nc1cccnc1Cl	5	3	93	-7	99*	13
O=C(Nc1ccccc1O)c1ccc2c(c1)C(=O)N(N1C(=O)c3ccccc3C1=O)C2=O	9	-9	105	6	6	14
N#C/C(=C/c1ccc(-c2ccccc2[N+](=O)[O-])o1)C(N)=O	3	16	98	10	-56	8
CC(C)[C@H](NC(=O)c1ccccc1)C(=O)OCC(=O)c1ccccc1F	-6	41	106	-6	88*	10
Cc1ccc(Cl)cc1N1CCN(S(=O)(=O)c2ccc3c(c2)CC(=O)N3C)CC1	-3	15	98	0	6	8
SMILES	NALP3 yeast inh	Arrestin-AP2 inh	Pemphigus Ab inh	PolyA inh	ALR H2O2 inh	NALP1 inh
COC(=O)Cc1c(O)ccn(CCc2ccc(OC)c(OC)c2)c1=O	13	-11	105	-6	6	21
CC(C)(C)OC(=O)C[C@H]1C/C=C\C[C@H](CC(=O)N(CCO)Cc2ccccc2)C(=O)N[C@@H](Cc2ccccc2)COC1=O	9	-1	103	nt	0	nt
Nc1[nH]c(=O)[nH]c(=O)c1N=Nc1ccc(C(=O)O)cc1	22	-3	107	-1	-12	11
O=C(Nc1ccc(Br)cc1)c1cccc(N2C(=O)C3CCCCC3C2=O)c1 (stereo not given)	19	-13	113	7	-3	8
CCCCCOc1ccc(C2C(C(=O)c3ccc(C)o3)=C(O)C(=O)N2c2cc(C)on2)cc1 (stereo not given)	33	-4	96	-25	98*	5
CCN(CC)CCN(C(=O)/C=C/c1cccs1)c1nc2ccc(Cl)cc2s1	21	13	110	2	-3	5
COc1ccc(CNC(=O)CN2CCN(C(c3ccccc3)c3ccccc3)CC2)cc1	16	10	93	5	-22	37*
